Laboratory results published in ChEMBL document CHEMBL4428081, “Selective AKR1C3 Inhibitors Potentiate Chemotherapeutic Activity in Multiple Acute Myeloid Leukemia (AML) Cell Lines” (ACS Med Chem Lett, 2016).
The source made the active and inactive calls. The rule behind the calls is not given here.

Experiments:
CCRF-CEM = assay: Cytotoxicity against human CCRF-CEM cells at 10 uM after 48 hrs by sulforhodamine B assay; assay type: functional, cell-based
HL-60(TB) = assay: Cytotoxicity against human HL-60(TB) cells at 10 uM after 48 hrs by sulforhodamine B assay; assay type: functional, cell-based
In short: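 Single-concentration (10 μM) test run within the National Cancer Institute 60 cancer cell line screen, with HL-60 as one panel member.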

K562 = assay: Cytotoxicity against human K562 cells at 10 uM after 48 hrs by sulforhodamine B assay; assay type: functional, cell-based
MOLT-4 = assay: Cytotoxicity against human MOLT4 cells at 10 uM after 48 hrs by sulforhodamine B assay; assay type: functional, cell-based
RPMI-8226 = assay: Cytotoxicity against human RPMI8226 cells at 10 uM after 48 hrs by sulforhodamine B assay; assay type: functional, cell-based
SR = assay: Cytotoxicity against human SR cells at 10 uM after 48 hrs by sulforhodamine B assay; assay type: functional, cell-based
In short: (§1)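 NCI 60 cancer cell line panel screen run at a single concentration of 10 μM.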

A549 = assay: Cytotoxicity against human A549/ATCC cells at 10 uM after 48 hrs by sulforhodamine B assay; assay type: functional, cell-based
HOP-62 = assay: Cytotoxicity against human HOP62 cells at 10 uM after 48 hrs by sulforhodamine B assay; assay type: functional, cell-based
HOP-92 = assay: Cytotoxicity against human HOP92 cells at 10 uM after 48 hrs by sulforhodamine B assay; assay type: functional, cell-based
NCI-H226 = assay: Cytotoxicity against human NCI-H226 cells at 10 uM after 48 hrs by sulforhodamine B assay; assay type: functional, cell-based
NCI-H23 = assay: Cytotoxicity against human NCI-H23 cells at 10 uM after 48 hrs by sulforhodamine B assay; assay type: functional, cell-based
NCI-H322M = assay: Cytotoxicity against human NCI-H322M cells at 10 uM after 48 hrs by sulforhodamine B assay; assay type: functional, cell-based
NCI-H460 = assay: Cytotoxicity against human NCI-H460 cells at 10 uM after 48 hrs by sulforhodamine B assay; assay type: functional, cell-based
NCI-H522 = assay: Cytotoxicity against human NCI-H522 cells at 10 uM after 48 hrs by sulforhodamine B assay; assay type: functional, cell-based
COLO 205 = assay: Cytotoxicity against human COLO205 cells at 10 uM after 48 hrs by sulforhodamine B assay; assay type: functional, cell-based
HCC 2998 = assay: Cytotoxicity against human HCC2998 cells at 10 uM after 48 hrs by sulforhodamine B assay; assay type: functional, cell-based
HCT-116 = assay: Cytotoxicity against human HCT116 cells at 10 uM after 48 hrs by sulforhodamine B assay; assay type: functional, cell-based
HCT-15 = assay: Cytotoxicity against human HCT15 cells at 10 uM after 48 hrs by sulforhodamine B assay; assay type: functional, cell-based
KM12 = assay: Cytotoxicity against human KM12 cells at 10 uM after 48 hrs by sulforhodamine B assay; assay type: functional, cell-based
SW-620 = assay: Cytotoxicity against human SW620 cells at 10 uM after 48 hrs by sulforhodamine B assay; assay type: functional, cell-based; in short: as §1
SF-268 = assay: Cytotoxicity against human SF268 cells at 10 uM after 48 hrs by sulforhodamine B assay; assay type: functional, cell-based
SF-295 = assay: Cytotoxicity against human SF295 cells at 10 uM after 48 hrs by sulforhodamine B assay; assay type: functional, cell-based
SF-539 = assay: Cytotoxicity against human SF539 cells at 10 uM after 48 hrs by sulforhodamine B assay; assay type: functional, cell-based
SNB-19 = assay: Cytotoxicity against human SNB19 cells at 10 uM after 48 hrs by sulforhodamine B assay; assay type: functional, cell-based; in short: as §1
SNB-75 = assay: Cytotoxicity against human SNB75 cells at 10 uM after 48 hrs by sulforhodamine B assay; assay type: functional, cell-based; in short: as §1
U-251 = assay: Cytotoxicity against human U251 cells at 10 uM after 48 hrs by sulforhodamine B assay; assay type: functional, cell-based; in short: as §1
LOX IMVI = assay: Cytotoxicity against human LOXIMVI cells at 10 uM after 48 hrs by sulforhodamine B assay; assay type: functional, cell-based
Malme-3M = assay: Cytotoxicity against human MALME-3M cells at 10 uM after 48 hrs by sulforhodamine B assay; assay type: functional, cell-based
M14 = assay: Cytotoxicity against human M14 cells at 10 uM after 48 hrs by sulforhodamine B assay; assay type: functional, cell-based
MDA-MB-435 = assay: Cytotoxicity against human MDA-MB-435 cells at 10 uM after 48 hrs by sulforhodamine B assay; assay type: functional, cell-based
SK-MEL-2 = assay: Cytotoxicity against human SK-MEL-2 cells at 10 uM after 48 hrs by sulforhodamine B assay; assay type: functional, cell-based
SK-MEL-28 = assay: Cytotoxicity against human SK-MEL-28 cells at 10 uM after 48 hrs by sulforhodamine B assay; assay type: functional, cell-based
SK-MEL-5 = assay: Cytotoxicity against human SK-MEL-5 cells at 10 uM after 48 hrs by sulforhodamine B assay; assay type: functional, cell-based
UACC-257 = assay: Cytotoxicity against human UACC257 cells at 10 uM after 48 hrs by sulforhodamine B assay; assay type: functional, cell-based; in short: as §1
UACC-62 = assay: Cytotoxicity against human UACC62 cells at 10 uM after 48 hrs by sulforhodamine B assay; assay type: functional, cell-based; in short: as §1
IGROV-1 = assay: Cytotoxicity against human IGROV1 cells at 10 uM after 48 hrs by sulforhodamine B assay; assay type: functional, cell-based
OVCAR-3 = assay: Cytotoxicity against human OVCAR3 cells at 10 uM after 48 hrs by sulforhodamine B assay; assay type: functional, cell-based
OVCAR-4 = assay: Cytotoxicity against human OVCAR4 cells at 10 uM after 48 hrs by sulforhodamine B assay; assay type: functional, cell-based
OVCAR-5 = assay: Cytotoxicity against human OVCAR5 cells at 10 uM after 48 hrs by sulforhodamine B assay; assay type: functional, cell-based
OVCAR-8 = assay: Cytotoxicity against human OVCAR8 cells at 10 uM after 48 hrs by sulforhodamine B assay; assay type: functional, cell-based
NCI/ADR-RES = assay: Cytotoxicity against human NCI-ADR-RES cells at 10 uM after 48 hrs by sulforhodamine B assay; assay type: functional, cell-based
786-0 = assay: Cytotoxicity against human 786-0 cells at 10 uM after 48 hrs by sulforhodamine B assay; assay type: functional, cell-based
A498 = assay: Cytotoxicity against human A498 cells at 10 uM after 48 hrs by sulforhodamine B assay; assay type: functional, cell-based
ACHN = assay: Cytotoxicity against human ACHN cells at 10 uM after 48 hrs by sulforhodamine B assay; assay type: functional, cell-based
CAKI-1 = assay: Cytotoxicity against human Caki1 cells at 10 uM after 48 hrs by sulforhodamine B assay; assay type: functional, cell-based
RXF 393 = assay: Cytotoxicity against human RXF393 cells at 10 uM after 48 hrs by sulforhodamine B assay; assay type: functional, cell-based
SN12C = assay: Cytotoxicity against human SN12C cells at 10 uM after 48 hrs by sulforhodamine B assay; assay type: functional, cell-based
TK-10 = assay: Cytotoxicity against human TK10 cells at 10 uM after 48 hrs by sulforhodamine B assay; assay type: functional, cell-based; in short: as §1
UO-31 = assay: Cytotoxicity against human UO31 cells at 10 uM after 48 hrs by sulforhodamine B assay; assay type: functional, cell-based; in short: as §1
PC-3 = assay: Cytotoxicity against human PC3 cells at 10 uM after 48 hrs by sulforhodamine B assay; assay type: functional, cell-based
DU-145 = assay: Cytotoxicity against human DU145 cells at 10 uM after 48 hrs by sulforhodamine B assay; assay type: functional, cell-based
MCF7 = assay: Cytotoxicity against human MCF7 cells at 10 uM after 48 hrs by sulforhodamine B assay; assay type: functional, cell-based
MDA-MB-231 = assay: Cytotoxicity against human MDA-MB-231 cells at 10 uM after 48 hrs by sulforhodamine B assay; assay type: functional, cell-based
Hs-578T = assay: Cytotoxicity against human Hs 578T cells at 10 uM after 48 hrs by sulforhodamine B assay; assay type: functional, cell-based
T47D = assay: Cytotoxicity against human T47D cells at 10 uM after 48 hrs by sulforhodamine B assay; assay type: functional, cell-based; in short: as §1
MDA-MB-468 = assay: Cytotoxicity against human MDA-MB-468 cells at 10 uM after 48 hrs by sulforhodamine B assay; assay type: functional, cell-based
HL-60 = assay: Cytotoxicity against human HL60 cells assessed as reduction in cell viability up to 100 uM at 72 hrs by MTS assay; assay type: functional, cell-based
In short: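 HL-60 human acute promyelocytic leukemia cells exposed to AKR1C3 inhibitor alone, with no chemotherapeutic, over a range up to 100 μM. Lower working range was 0.1–1 μM. Read-out was cell viability relative to untreated control.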

KG-1a = assay: Cytotoxicity against human KG1a cells expressing AKR1C3 assessed as reduction in cell viability at >25 uM at 72 hrs by MTS assay; assay type: functional, cell-based
[1] = biological target: T1, Aldo-keto reductase family 1 member C3 (Homo sapiens) (UniProt P42330); assay: Inhibition of AKR1C3 in human HL60 cells assessed as potentiation of etoposide-induced cytotoxicity by measuring reduction in cell viability at 0.1 uM coincubated with etoposide at 1 uM after 72 hrs by MTS assay (reference value: 40%); assay type: cell-based
T1 sequence (whole entry): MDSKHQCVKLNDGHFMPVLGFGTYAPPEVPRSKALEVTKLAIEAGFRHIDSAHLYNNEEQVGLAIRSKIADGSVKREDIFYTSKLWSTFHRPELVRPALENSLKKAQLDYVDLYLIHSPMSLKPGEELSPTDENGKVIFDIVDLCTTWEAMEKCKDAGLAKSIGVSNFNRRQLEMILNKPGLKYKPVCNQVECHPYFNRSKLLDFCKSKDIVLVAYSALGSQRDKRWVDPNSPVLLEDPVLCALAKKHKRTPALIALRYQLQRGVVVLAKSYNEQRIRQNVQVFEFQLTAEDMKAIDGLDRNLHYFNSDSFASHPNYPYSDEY
In short: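 HL-60 or KG1a cells were coincubated with inhibitor and etoposide for 72 h, then cell viability was read. Values are mean ± SD (n = 6). Treatments were compared with control by two-tailed t test.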

[2] = biological target: T1, Aldo-keto reductase family 1 member C3 (Homo sapiens); assay: Inhibition of AKR1C3 in human HL60 cells assessed as potentiation of etoposide-induced cytotoxicity by measuring reduction in cell viability pre-treated with 0.1 to 1 uM compound for 24 hrs followed by 1 uM etoposide exposure for additional 72 hrs by MTS assay; assay type: cell-based

For `CC(C)=CCc1cc(/C=C/C(=O)O)ccc1OC(=O)CCc1ccccc1`, the Activity (CCRF-CEM) was “inactive”, the Activity (HL-60(TB)) was “inactive” and the Activity (K562) was “inactive”. The Activity (MOLT-4) was “inactive”, the Activity (RPMI-8226) was “inactive” and the Activity (SR) was “inactive”. The Activity (A549) was “inactive”, the Activity (HOP-62) was “inactive” and the Activity (HOP-92) was “inactive”. For the same compound, the Activity (NCI-H226) was “inactive”, the Activity (NCI-H23) was “inactive” and the Activity (NCI-H322M) was “inactive”. For the same compound, the Activity (NCI-H460) was “inactive”, the Activity (NCI-H522) was “inactive” and the Activity (COLO 205) was “inactive”. For the same compound, the Activity (HCC 2998) was “inactive”, the Activity (HCT-116) was “inactive” and the Activity (HCT-15) was “inactive”. For the same compound, the Activity (KM12) was “inactive”, the Activity (SW-620) was “inactive” and the Activity (SF-268) was “inactive”. The Activity (SF-295) was “inactive”, the Activity (SF-539) was “inactive” and the Activity (SNB-19) was “inactive”. For the same compound, the Activity (SNB-75) was “inactive”, the Activity (U-251) was “inactive” and the Activity (LOX IMVI) was “inactive”. The Activity (Malme-3M) was “inactive”, the Activity (M14) was “inactive” and the Activity (MDA-MB-435) was “inactive”. For the same compound, the Activity (SK-MEL-2) was “inactive”, the Activity (SK-MEL-28) was “inactive” and the Activity (SK-MEL-5) was “inactive”. The Activity (UACC-257) was “inactive”, the Activity (UACC-62) was “inactive” and the Activity (IGROV-1) was “inactive”. The Activity (OVCAR-3) was “inactive”, the Activity (OVCAR-4) was “inactive” and the Activity (OVCAR-5) was “inactive”. The Activity (OVCAR-8) was “inactive”, the Activity (NCI/ADR-RES) was “inactive” and the Activity (786-0) was “inactive”. For the same compound, the Activity (A498) was “inactive”, the Activity (ACHN) was “inactive” and the Activity (CAKI-1) was “inactive”. The Activity (RXF 393) was “inactive”, the Activity (SN12C) was “inactive” and the Activity (TK-10) was “inactive”. The Activity (UO-31) was “inactive”, the Activity (PC-3) was “inactive” and the Activity (DU-145) was “inactive”. The Activity (MCF7) was “inactive”, the Activity (MDA-MB-231) was “inactive” and the Activity (Hs-578T) was “inactive”. For the same compound, the Activity (T47D) was “inactive”, the Activity (MDA-MB-468) was “inactive” and the Activity (HL-60) was “inactive”. The Activity (KG-1a) was “Active”, the Activity [1] was 70% and the Activity [2] was 80 to 95%.
